Reference: ChEMBL document CHEMBL4715833, “Design, synthesis, in-vitro, in-vivo and in-silico studies of pyrrolidine-2,5-dione derivatives as multitarget anti-inflammatory agents” (Eur J Med Chem, 2020)

Columns and labels:
[1] = Acute toxicity in Swiss albino mouse assessed as clinical changes in defecation at 1000 mg/kg, ip administered as single dose measured after 4 hrs; type: organism-based; details: in vivo
In short: (§1)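 Swiss albino mice of either sex (30-35 g), kept at 22-25 °C on a 12 h light/dark cycle with free food and water. Single i.p. dose; controls received normal saline 10 mL/kg. Animals were watched at random for allergic or abnormal behavioural signs during the first 4 h.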

Mus musculus [2] = assay: Antiinflammatory activity against carrageenan-induced paw edema in Swiss mouse assessed as inhibition of paw edema at 100 mg/kg administered 30 mins prior to carrageenan challenge and measured after 4 hrs by […]-method (reference value: 14.46 +/- 1.568%); type: functional; details: time 4.5 hrs
[3] = Acute toxicity in Swiss albino mouse assessed as changes in central nervous system at 1000 mg/kg, ip administered as single dose measured after 4 hrs; type: organism-based; details: in vivo; in short: as §1
Homo sapiens = species: Homo sapiens; assay: Selectivity index, ratio of IC50 for sheep COX1 to IC50 for recombinant human COX2 expressed in baculovirus infected Sf21 cells
In short: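 Enzymes activated for 5 min on ice with cofactor solution of 0.9 mM glutathione, hematin and 0.24 mM TMPD in 0.1 M Tris-HCl pH 8.0; COX-2 at 300 units/ml. Reaction started with 30 mM arachidonic acid stock, run 5 min, absorbance read at 570 nm. IC50 taken from inhibition-vs-concentration plots as means of three determinations. SI = IC50(COX-1)/IC50(COX-2).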

[4] = Acute toxicity in Swiss albino mouse assessed as clinical changes in salivation at 1000 mg/kg, ip administered as single dose measured after 4 hrs; type: organism-based; details: in vivo; in short: as §1
Mus musculus [5] = assay: Antiinflammatory activity in bradykinin-induced paw edema in Balb/c mouse assessed as inhibition of paw edema at 100 mg/kg, ip administered 1 hr prior to bradykinin challenge and measured after 3 hrs relative to control; type: functional; details: time 4 hrs
In short: (§2)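 BALB/c mice of either sex (30–35 g), 8 per group, dosed i.p. with 10% DMSO, reference drug or compound (100 mg/kg). After 1 h, subplantar irritant: PGE2 0.01 µg/ml, bradykinin 20 µg/ml, histamine 0.1 ml of 1 mg/ml, or leukotriene 10 µg/ml.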

[6] = Acute toxicity in Swiss albino mouse assessed as convulsion at 1000 mg/kg, ip administered as single dose measured after 4 hrs; type: organism-based; details: in vivo; in short: as §1
[7] = Inhibition of trypsin (unknown origin) using casein as substrate preincubated for 5 mins followed by substrate addition and measured after 20 mins; set-up: species or system Homo sapiens
In short: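 Trypsin 0.06 mg/ml in 20 mM Tris-HCl pH 7.4 with compound at 31.25–1000 µg/ml, 5 min at 37 °C. 0.8% (w/v) casein added, 20 min further, stopped with 70% perchloric acid. After centrifugation, supernatant absorbance read at 217 nm against buffer blank. % inhibition against control; IC50 from plot; three runs.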

Mus musculus [8] = assay: Antiinflammatory activity in ip dosed leukotriene-induced paw edema in Balb/c mouse assessed as inhibition of paw edema administered 1 hr prior to leukotriene challenge and measured up to 5 hrs; type: functional, organism-based; details: time 2-6 hrs; in short: as §2
Mus musculus [9] = assay: Antiinflammatory activity against carrageenan-induced paw edema in Swiss mouse assessed as inhibition of paw edema at 100 mg/kg administered 30 mins prior to carrageenan challenge and measured after 5 hrs by […]-method (reference value: 7.31 +/- 3.204%); type: functional; details: time 5.5 hrs
[10] = Acute toxicity in Swiss albino mouse assessed as change in gait at 1000 mg/kg, ip administered as single dose measured after 4 hrs; type: organism-based; details: in vivo; in short: as §1
Mus musculus [11] = assay: Antiinflammatory activity against carrageenan-induced paw edema in Swiss mouse assessed as inhibition of paw edema at 100 mg/kg administered 30 mins prior to carrageenan challenge and measured after 2 hrs by […]-method (reference value: 7.39 +/- 2.475%); type: functional; details: time 2.5 hrs
Mus musculus [12] = assay: Antiinflammatory activity against carrageenan-induced paw edema in Swiss mouse assessed as inhibition of paw edema at 25 mg/kg administered 30 mins prior to carrageenan challenge and measured after 5 hrs by […]-method (reference value: 7.31 +/- 3.204%); type: functional; details: time 5.5 hrs
[13] = Acute toxicity in Swiss albino mouse assessed as clinical changes in skin at 1000 mg/kg, ip administered as single dose measured after 4 hrs; type: organism-based; details: in vivo; in short: as §1
[14] = Acute toxicity in Swiss albino mouse assessed as change in clinical sign of mucus membrane at 1000 mg/kg, ip administered as single dose measured after 4 hrs; type: organism-based; details: in vivo; in short: as §1
Mus musculus [15] = assay: Antiinflammatory activity against carrageenan-induced paw edema in Swiss mouse assessed as inhibition of paw edema at 100 mg/kg administered 30 mins prior to carrageenan challenge and measured after 3 hrs by […]-method (reference value: 11.41 +/- 3.069%); type: functional; details: time 3.5 hrs
[16] = Acute toxicity in Swiss albino mouse assessed as drowsiness at 1000 mg/kg, ip administered as single dose measured after 4 hrs; type: organism-based; details: in vivo; in short: as §1
[17] = Acute toxicity in ip dosed Swiss albino mouse assessed as mortality administered as single dose; type: organism-based; details: in vivo
In short: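 Swiss albino mice of either sex (30-35 g), housed at 22-25 °C with 12 h light/dark and free food and water. Single i.p. dose; the saline control got 10 mL/kg. Deaths were counted 24 h after dosing. Dose table lists groups of 8 male and 8 female mice given 5 to 2000 mg/kg.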

Mus musculus [18] = assay: Antiinflammatory activity against carrageenan-induced paw edema in Swiss mouse assessed as inhibition of paw edema at 50 mg/kg administered 30 mins prior to carrageenan challenge and measured after 1 hr by […]-method (reference value: 7.66 +/- 3.753%); type: functional; details: 1.5 h, time 90 min
Mus musculus [19] = assay: Antiinflammatory activity against carrageenan-induced paw edema in Swiss mouse assessed as inhibition of paw edema at 25 mg/kg administered 30 mins prior to carrageenan challenge and measured after 2 hrs by […]-method (reference value: 7.39 +/- 2.475%); type: functional; details: time 2.5 hrs
[20] = Acute toxicity in Swiss albino mouse assessed as clinical changes in urinary incontinence at 1000 mg/kg, ip administered as single dose measured after 4 hrs; type: organism-based; details: in vivo; in short: as §1
Mus musculus [21] = assay: Antiinflammatory activity against carrageenan-induced paw edema in Swiss mouse assessed as inhibition of paw edema at 25 mg/kg administered 30 mins prior to carrageenan challenge and measured after 1 hr by […]-method (reference value: 7.66 +/- 3.753%); type: functional; details: 1.5 h, time 90 min
[22] = Acute toxicity in Swiss albino mouse assessed as tremor at 1000 mg/kg, ip administered as single dose measured after 4 hrs; type: organism-based; details: in vivo; in short: as §1
[23] = Acute toxicity in Swiss albino mouse assessed as ptosis at 1000 mg/kg, ip administered as single dose measured after 4 hrs; type: organism-based; details: in vivo; in short: as §1
Mus musculus [24] = assay: Antiinflammatory activity against carrageenan-induced paw edema in Swiss mouse assessed as inhibition of paw edema at 25 mg/kg administered 30 mins prior to carrageenan challenge and measured after 3 hrs by […]-method (reference value: 11.41 +/- 3.069%); type: functional; details: time 3.5 hrs
[25] = Acute toxicity in Swiss albino mouse assessed as changes in circulatory signs at 1000 mg/kg, ip administered as single dose measured after 4 hrs; type: organism-based; details: in vivo; in short: as §1
Mus musculus [26] = assay: Antiinflammatory activity against carrageenan-induced paw edema in Swiss mouse assessed as inhibition of paw edema at 50 mg/kg administered 30 mins prior to carrageenan challenge and measured after 5 hrs by […]-method (reference value: 7.31 +/- 3.204%); type: functional; details: time 5.5 hrs

| SMILES | Activity [1] | inhibition in vivo at 100 mg/kg (Mus musculus [2]) | Activity [3] | Ratio IC50 (Homo sapiens) | Activity [4] | inhibition in vivo at 100 mg/kg (Mus musculus [5]) | Activity [6] | IC50 [7] | inhibition (Mus musculus [8]) | inhibition in vivo at 100 mg/kg (Mus musculus [9]) | Activity [10] | inhibition in vivo at 100 mg/kg (Mus musculus [11]) | inhibition in vivo at 25 mg/kg (Mus musculus [12]) | Activity [13] | Activity [14] | inhibition in vivo at 100 mg/kg (Mus musculus [15]) | Activity [16] | LD50 [17] | inhibition in vivo at 50 mg/kg (Mus musculus [18]) | inhibition in vivo at 25 mg/kg (Mus musculus [19]) | also measured |
| --- | --- | --- | --- | --- | --- | --- | --- | --- | --- | --- | --- | --- | --- | --- | --- | --- | --- | --- | --- | --- | --- |
| Cc1ccc(C(=O)CC2CC(=O)N(c3ccc(S(N)(=O)=O)cc3)C2=O)cc1 (centres undefined) | Non-Toxic | 66.1% | Non-Toxic | 31.5 | Non-Toxic | 27.1% | Non-Toxic | 15.3 µM | Dose-dependent effect | 68.2% | Non-Toxic | 63.8% | 56.6% | Non-Toxic | Non-Toxic | 61.6% | Non-Toxic | 1000 mg/kg | 51.5% | 53% | Activity [20]: Non-Toxic; inhibition in vivo at 25 mg/kg (Mus musculus [21]): 45.6%; Activity [22]: Non-Toxic; Activity [23]: Non-Toxic; inhibition in vivo at 25 mg/kg (Mus musculus [24]): 51.5%; Activity [25]: Non-Toxic; inhibition in vivo at 50 mg/kg (Mus musculus [26]): 59.3% |
| O=C1CCCCC1C1CC(=O)N(Cc2ccccc2)C1=O (centres undefined) | Non-Toxic | 49.7% | Non-Toxic | 3.13 | Non-Toxic | 12.4% | Non-Toxic | 17.5 µM | Dose-dependent effect | 55.1% | Non-Toxic | 49.6% | 23.4% | Non-Toxic | Non-Toxic | 51.6% | Non-Toxic | 1000 mg/kg | 34.5% | 28.3% | Activity [20]: Non-Toxic; inhibition in vivo at 25 mg/kg (Mus musculus [21]): 24.3%; Activity [22]: Non-Toxic; Activity [23]: Non-Toxic; inhibition in vivo at 25 mg/kg (Mus musculus [24]): 23.3%; Activity [25]: Non-Toxic; inhibition in vivo at 50 mg/kg (Mus musculus [26]): 47.8% |
